In ChEMBL document CHEMBL1125555, “Structural alterations in desferrioxamine compatible with iron clearance in animals” (1992) one finds Iron excretion data, which are given here for 6 compounds.

Format in all cases: functional
Experiment [1] deals with Rattus norvegicus. In words: Effect on 24-h cumulative iron excretion in the urine of non-iron-overloaded bileduct-cannulated rats at a concentration of 450 umol/kg after subcutaneous administration. The method in brief:
(§1)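 Drugs given subcutaneously in Cremophor RH-40/water (40:60) to non-iron-overloaded, bile duct-cannulated rats. Rats were fasted 24 h before dosing, and the fast continued through the experiment. Bile and urine iron were collected over 24 h and reported as induced iron (mg/kg rat) with fractions in bile and urine. Efficiency is the percentage of the theoretical total (8.37 mg/kg). n = 2–6 per group.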

The test system of experiment [2] is Rattus norvegicus. Nature of the experiment: Effect on 24-hcumulative iron excretion in the urine of non-iron-overloaded bileduct-cannulated rats at a concentration of 450 umol/kg after subcutaneous administration. The method in brief:
as §1

The subject of experiment [3] is Rattus norvegicus. Nature of the experiment: Effect on 24-h cumulative iron excretion in the urine of non-iron-overloaded bileduct-cannulated rats at a concentration of 150 umol/kg after subcutaneous administration. The method in brief: as §1
Experiment [4] deals with Rattus norvegicus. Nature of the experiment: Effect on 24-hcumulative iron excretion in the urine of non-iron-overloaded bileduct-cannulated rats at a concentration of 150 umol/kg after subcutaneous administration. In short, it runs like this: as §1
Experiment [5] deals with Rattus norvegicus. Nature of the experiment: Effect on 24-h cumulative iron excretion in the bile of non-iron-overloaded bileduct-cannulated rats at a concentration of 150 umol/kg after subcutaneous administration. The method in brief:
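Drugs given subcutaneously in Cremophor RH-40/water (40:60) to non-iron-overloaded, bile duct-cannulated rats. Rats were fasted 24 h before dosing, and the fast continued through the experiment. Bile and urine iron were collected over 24 h and reported as induced iron (mg/kg rat) with fractions in bile and urine.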

As to `NCCCCCN(O)C(=O)CCC(=O)O`, the results for the Iron excretion in the experiment on Rattus norvegicus [1] and with Rattus norvegicus [2] were 0% and -0.003 mg/kg, respectively.

For `CCCCCCCCCC(=O)N(O)CCCCC(=O)N(O)CCCCC(=O)N(O)CCCCCN.Cl`, the figures for the Iron excretion in the experiment on Rattus norvegicus [3] and in the experiment with Rattus norvegicus [4] were 9.2% and 0.017 mg/kg, respectively.

Regarding `CC(=O)N(O)CCCCCCCC(=O)N(O)CCCCCCCC(=O)N(O)CCCCCN.Cl`, the Iron excretion worked out at 0% in the experiment on Rattus norvegicus [3] and 0 mg/kg in the experiment with Rattus norvegicus [4].

Turning to `CC(=O)N(O)CCCCCN`, the Iron excretion with Rattus norvegicus [1] is 0%; in the experiment on Rattus norvegicus [2] it was -0.001 mg/kg.

Turning to `CC(=O)N(O)CCCCCNC(=O)CCC(=O)N(O)CCCCCNC(=O)CCC(=O)N(O)CCCCCN` [DEFEROXAMINE], the Iron excretion in the experiment with Rattus norvegicus [5] is 74.6%; with Rattus norvegicus [3] it was 25.4%; with Rattus norvegicus [4] it was 0.059 mg/kg.

Consider `CC(=O)N(O)CCCCC(=O)N(O)CCCCC(=O)N(O)CCCCCN.Cl`, for which the Iron excretion amounted to 9.4% in the experiment on Rattus norvegicus [3] and 0.021 mg/kg in the experiment on Rattus norvegicus [4].
